Measurements reported in ChEMBL document CHEMBL1145462, “In vivo pharmacodynamic activity of the glycopeptide dalbavancin” (Antimicrob Agents Chemother, 2007).
Converted amounts (≈) assume the structure as drawn.

How the values were obtained:
[1] = test system: Streptococcus pneumoniae; experiment: AUC/MIC ratio of Streptococcus pneumoniae 1325 infected neutropenic mouse thigh infection model at 1.46 mg/kg, ip administered every 24 hrs by static effect experiment; format: functional; settings: route intraperitoneal
[2] = test system: Staphylococcus aureus; experiment: AUC/MBC ratio of Staphylococcus aureus 31005 infected neutropenic mouse thigh infection model at 67.7 mg/kg, ip administered every 72 hrs by static effect experiment; format: functional; settings: route intraperitoneal
[3] = test system: Staphylococcus aureus; experiment: Bactericidal activity in ip dosed […] Staphylococcus aureus ATCC 29213 infected neutropenic mouse thigh infection model assessed as reduction of colony count after 96 hrs by time kill study; format: functional, Thigh muscle
Outline: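 Neutropenic mice (cyclophosphamide ip 150 mg/kg day −4, 100 mg/kg day −1, then every 48 h) infected in thigh with 0.1 ml log-phase inoculum (10^6.6–10^7.6 CFU/ml) under halothane. Single ip doses of 5, 10, 20, 40, or 80 mg/kg were given 2 h later. Two mice sampled at 0.5–96 h. Thighs processed for CFU, reported as mean ± SD log10 CFU/thigh.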

[4] = test system: Staphylococcus aureus; experiment: AUC/MIC ratio of Staphylococcus aureus 31005 infected neutropenic mouse thigh infection model at 67.7 mg/kg, ip administered every 72 hrs by static effect experiment; format: functional; settings: route intraperitoneal
[5] = test system: Streptococcus pneumoniae; experiment: AUC/MIC ratio of Streptococcus pneumoniae 1199 infected neutropenic mouse thigh infection model at 0.72 mg/kg, ip administered every 72 hrs by static effect experiment; format: functional; settings: route intraperitoneal
[6] = test system: Streptococcus pneumoniae; experiment: AUC/MIC ratio of Streptococcus pneumoniae 1396 infected neutropenic mouse thigh infection model at 0.69 mg/kg, ip administered every 72 hrs by 2-log killing experiment; settings: route intraperitoneal
[7] = test system: Staphylococcus aureus; experiment: AUC/MIC ratio of Staphylococcus aureus 33591 infected neutropenic mouse thigh infection model at 114 mg/kg, ip administered every 72 hrs by 2-log killing experiment; format: functional; settings: route intraperitoneal
[8] = test system: Streptococcus pneumoniae; experiment: Bactericidal activity against penicillin-susceptible Streptococcus pneumoniae ATCC 10813 infected neutropenic Swiss ICR mouse thigh infection model assessed as drug level causing 1-log reduction of bacterial count at 1.26 mg/kg, ip dosed every 36 hrs; format: functional; settings: route intraperitoneal
[9] = test system: Staphylococcus aureus; experiment: AUC/MIC ratio of methicillin-resistant Staphylococcus aureus infected neutropenic mouse thigh infection model at 53.5 mg/kg, ip administered every 24 hrs by 2-log killing experiment; format: functional; settings: route intraperitoneal
[10] = Cmax in bacterial pathogen-infected neutropenic Swiss ICR mouse thigh infection model at 40 mg/kg, ip; format: ADME, organism-based; parameters: dose 40 mg/kg, route intraperitoneal; settings: in vivo
Outline: (§1)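 Thigh-infected neutropenic mice received single intraperitoneal doses (2.5, 5, 10, 20, 40, 80 mg/kg; 0.2 ml/dose). Blood was drawn by retroorbital aspiration from groups of three mice at 0.5, 1, 2, 4, 6, 24, 48, 72 and 96 h. Plasma levels were measured by microbiologic assay with Bacillus subtilis (detection limit 0.10 mg/liter). Noncompartmental analysis was used: half-life by linear least-squares regression, AUC by trapezoidal rule.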

[11] = test system: Staphylococcus aureus; experiment: AUC/MIC ratio of Staphylococcus aureus ATCC 25923 infected neutropenic mouse thigh infection model at 51.2 mg/kg, ip administered every 24 hrs by 1-log killing experiment; format: functional; settings: route intraperitoneal
[12] = test system: Staphylococcus aureus; experiment: Bactericidal activity against […] Staphylococcus aureus ATCC 29213 infected neutropenic Swiss ICR mouse thigh infection model assessed as drug level causing 1-log reduction of bacterial count at 15 mg/kg, ip dosed every 36 hrs; format: functional; settings: route intraperitoneal
[13] = test system: Staphylococcus aureus; experiment: AUC/MIC ratio of Staphylococcus aureus 307109 infected neutropenic mouse thigh infection model at 31 mg/kg, ip administered every 72 hrs by static effect experiment; format: functional; settings: route intraperitoneal
[14] = test system: Staphylococcus aureus; experiment: AUC/MBC ratio of Staphylococcus aureus Smith infected neutropenic mouse thigh infection model at 33.5 mg/kg, ip administered every 24 hrs by static effect experiment; format: functional; settings: route intraperitoneal
[15] = test system: Streptococcus pneumoniae; experiment: AUC/MIC ratio of Streptococcus pneumoniae 1199 infected neutropenic mouse thigh infection model at 0.85 mg/kg, ip administered every 72 hrs by 1-log killing experiment; format: functional; settings: route intraperitoneal
[16] = test system: Streptococcus pneumoniae; experiment: Bactericidal activity against penicillin-susceptible Streptococcus pneumoniae ATCC 10813 infected neutropenic Swiss ICR mouse thigh infection model assessed as drug level causing 2-log reduction of bacterial count at 1.34 mg/kg, ip dosed every 24 hrs; format: functional; settings: route intraperitoneal
Outline: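 Neutropenic mice (cyclophosphamide ip 150 mg/kg day −4, 100 mg/kg day −1, then every 48 h) received 0.1 ml log-phase inoculum per thigh under halothane. Intraperitoneal dalbavancin started 2 h later and was given for 6 days at q12h, q24h, q36h or q72h, two mice per regimen. Thigh CFU were counted at 144 h. Endpoint doses relative to start-of-therapy counts came from Hill-model nonlinear regression and are expressed per 24 h.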

[17] = test system: Staphylococcus aureus; experiment: AUC/MBC ratio of Staphylococcus aureus 31005 infected neutropenic mouse thigh infection model at 94.6 mg/kg, ip administered every 72 hrs by 1-log killing experiment; format: functional; settings: route intraperitoneal
[18] = test system: Streptococcus pneumoniae; experiment: AUC/MIC ratio of Streptococcus pneumoniae 1329 infected neutropenic mouse thigh infection model at 1.18 mg/kg, ip administered every 24 hrs by 1-log killing experiment; format: functional; settings: route intraperitoneal
[19] = test system: Staphylococcus aureus; experiment: AUC/MBC ratio of Staphylococcus aureus 33591 infected neutropenic mouse thigh infection model at 22.3 mg/kg, ip administered every 24 hrs by static effect experiment; format: functional; settings: route intraperitoneal
[20] = test system: Staphylococcus aureus; experiment: AUC/MIC ratio of Staphylococcus aureus ATCC 25923 infected neutropenic mouse thigh infection model at 185 mg/kg, ip administered every 72 hrs by 1-log killing experiment; format: functional; settings: route intraperitoneal
[21] = test system: Staphylococcus aureus; experiment: Bactericidal activity against […] Staphylococcus aureus ATCC 29213 infected neutropenic Swiss ICR mouse thigh infection model assessed as drug level causing 2-log reduction of bacterial count at 10 mg/kg, ip dosed every 72 hrs; format: functional; settings: route intraperitoneal
[22] = Half life in bacterial pathogen-infected neutropenic Swiss ICR mouse thigh infection model at 5 mg/kg, ip; format: ADME, organism-based; parameters: dose 5 mg/kg, route intraperitoneal; settings: in vivo; outline: as §1
[23] = test system: Streptococcus pneumoniae; experiment: AUC/MIC ratio of Streptococcus pneumoniae 1325 infected neutropenic mouse thigh infection model at 0.83 mg/kg, ip administered every 72 hrs by static effect experiment; format: functional; settings: route intraperitoneal
[24] = AUC in bacterial pathogen-infected neutropenic Swiss ICR mouse thigh infection model at 2.5 mg/kg, ip; format: ADME, organism-based; parameters: dose 2.5 mg/kg, route intraperitoneal; settings: in vivo
Outline: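 Single-dose serum PK in thigh-infected neutropenic mice; intraperitoneal dalbavancin (0.2 ml/dose) at 2.5–80 mg/kg. Blood from groups of three mice at 0.5–96 h by retroorbital aspiration; plasma level by Bacillus subtilis microbiologic assay (detection limit 0.10 mg/liter). Noncompartmental analysis; AUC by trapezoidal rule from mean concentrations, extrapolated to infinity.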

[25] = test system: Streptococcus pneumoniae; experiment: Antibacterial activity against Streptococcus pneumoniae 1293 by microdilution method; format: functional
Outline: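 MIC and MBC were determined by CLSI broth microdilution, in duplicate on at least two occasions. Staphylococci were grown in Mueller-Hinton broth and agar; pneumococci were plated on sheep blood agar.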

[26] = AUC in bacterial pathogen-infected neutropenic Swiss ICR mouse thigh infection model at 5 mg/kg, ip; format: ADME, organism-based; parameters: dose 5 mg/kg, route intraperitoneal; settings: in vivo; outline: as §1
[27] = test system: Streptococcus pneumoniae; experiment: AUC/MIC ratio of Streptococcus pneumoniae 1293 infected neutropenic mouse thigh infection model at 0.65 mg/kg, ip administered every 24 hrs by 2-log killing experiment; format: functional; settings: route intraperitoneal
[28] = test system: Staphylococcus aureus; experiment: Antibacterial activity against methicillin-resistant Staphylococcus aureus by microdilution method; format: functional
Outline: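 MICs in duplicate on at least two occasions by standard CLSI broth microdilution; S. aureus grown and quantified in Mueller-Hinton broth/agar.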

## CN[C@H]1C(=O)N[C@@H]2Cc3ccc(cc3)Oc3cc4cc(c3O[C@@H]3O[C@H](C(=O)O)[C@@H](O)[C@H](O)[C@H]3NC(=O)CCCCCCCCC(C)C)Oc3ccc(cc3Cl)[C@@H](O)[C@@H]3NC(=O)[C@H](NC(=O)[C@@H]4NC(=O)[C@@H](NC2=O)c2cc(cc(O)c2Cl)Oc2cc1ccc2O)c1ccc(O)c(c1)-c1c(O[C@H]2O[C@H](CO)[C@@H](O)[C@H](O)[C@@H]2O)cc(O)cc1[C@@H](C(=O)NCCCN(C)C)NC3=O [DALBAVANCIN]
[1]
  RatioAUC/MIC: 29
[2]
  Ratio: 112
[3]
  Activity: 4
[4]
  RatioAUC/MIC: 223
[5]
  RatioAUC/MIC: 10.3
[6]
  RatioAUC/MIC: 4.8
[7]
  RatioAUC/MIC: 195
[8]
  Activity: 1.53
[9]
  RatioAUC/MIC: 519
[10]
  Cmax: 385 µg/mL
[11]
  RatioAUC/MIC: 250
[12]
  Activity: 36
[13]
  RatioAUC/MIC: 94
[14]
  Ratio: 75
[15]
  RatioAUC/MIC: 12.1
[16]
  Activity: 1.75
[17]
  Ratio: 163
[18]
  RatioAUC/MIC: 23.5
[19]
  Ratio: 46
[20]
  RatioAUC/MIC: 317
[21]
  Activity: 128
[22]
  half-life: 9.6 h
[23]
  RatioAUC/MIC: 6
[24]
  AUC: 98 µg·h/mL
[25]
  MBC: 0.004 µg/mL (≈ 0.0022 µM)
  MIC: 0.004 µg/mL (≈ 0.0022 µM)
[26]
  AUC: 285 µg·h/mL
[27]
  RatioAUC/MIC: 25.9
[28]
  MBC: 0.25 µg/mL (≈ 0.138 µM)
  MIC: 0.06 µg/mL (≈ 0.033 µM)
